Reference: ChEMBL document CHEMBL1123499, “Synthesis, saludiuretic, and antihypertensive activity of 6,7-disubstituted 1(2H)- and 3,4-dihydro-1(2H)-phthalazinones” (1986)

Columns and labels:
Rattus norvegicus [1] = organism: Rattus norvegicus; test: Saluretic activity in rats after 0-24 hours, as sodium ion concentration in urine; type: functional
Summary of the method: (§1)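 Male Sabra rats (170-200 g), fasted 18 h, dosed orally 50 mg/kg in saline at 25 mL/kg, eight per compound, two per metabolic cage, no food or water. Urine collected 5 and 24 h after dosing and centrifuged. Chloride titrated with Hg(NO3)2/diphenylcarbazone after HNO3 acidification; Na+ and K+ by atomic absorption.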

Rattus norvegicus [2] = organism: Rattus norvegicus; test: Saluretic activity in rats after 5-24 hours, as chloride ion concentration in urine; type: functional; summary of the method: as §1
Rattus norvegicus [3] = organism: Rattus norvegicus; test: Saluretic activity in rats after 0-24 hours, as ratio of Na+/K+ ion concentration in urine; type: functional; summary of the method: as §1
Rattus norvegicus [4] = organism: Rattus norvegicus; test: Saluretic activity in rats after 0-24 hours, as potassium ion concentration in urine; type: functional; summary of the method: as §1
Rattus norvegicus [5] = organism: Rattus norvegicus; test: Compound was tested for antihypertensive activity in rat after 1 hr postdose; type: functional
Summary of the method: (§2)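 DOCA/saline hypertensive Sprague-Dawley rats (250-350 g), six per group, given 10 mg/kg doca s.c. daily with saline until systolic BP reached 170 mmHg (usually 3-4 weeks). Oral 25 mg/kg in 5 mL/kg 1% methylcellulose. Systolic BP by tail-cuff before and 1, 4, 24 h after; drop reported as mean ± SD.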

Rattus norvegicus [6] = organism: Rattus norvegicus; test: Saluretic activity in rats after 5-24 hours, as sodium ion concentration in urine; type: functional; summary of the method: as §1
Rattus norvegicus [7] = organism: Rattus norvegicus; test: Diuretic activity in rats at time intervals of 0-5 hours; type: functional, Urine
Summary of the method: (§3)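 Male Sabra rats (170-200 g), starved 18 h, given 50 mg/kg by stomach tube in saline (25 mL/kg load), eight per compound, saline and furosemide controls run alongside. Held two per metabolic cage at 22 °C without food or water. Urine volume measured at 5 and 24 h collections.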

Rattus norvegicus [8] = organism: Rattus norvegicus; test: Saluretic activity in rats after 0-5 hours, as potassium ion concentration in urine; type: functional; summary of the method: as §1
Rattus norvegicus [9] = organism: Rattus norvegicus; test: Diuretic activity in rats at time intervals of 0-24 hours; type: functional, Urine; summary of the method: as §3
Rattus norvegicus [10] = organism: Rattus norvegicus; test: Saluretic activity in rats after 0-5 hours, as sodium ion concentration in urine; type: functional; summary of the method: as §1
Rattus norvegicus [11] = organism: Rattus norvegicus; test: Diuretic activity in rats at time intervals of 5-24 hours; type: functional, Urine; summary of the method: as §3
Rattus norvegicus [12] = organism: Rattus norvegicus; test: Saluretic activity in rats after 5-24 hours, as ratio of Na+/K+ ion concentration in urine; type: functional; summary of the method: as §1
Rattus norvegicus [13] = organism: Rattus norvegicus; test: Saluretic activity in rats after 0-5 hours, as chloride ion concentration in urine; type: functional; summary of the method: as §1
Rattus norvegicus [14] = organism: Rattus norvegicus; test: Compound was tested for antihypertensive activity in rat after 24 hr postdose; type: functional; summary of the method: as §2
Rattus norvegicus [15] = organism: Rattus norvegicus; test: Saluretic activity in rats after 0-24 hours, as chloride ion concentration in urine; type: functional; summary of the method: as §1
Rattus norvegicus [16] = organism: Rattus norvegicus; test: Compound was tested for antihypertensive activity in rat after 4 hr postdose; type: functional; summary of the method: as §2
Rattus norvegicus [17] = organism: Rattus norvegicus; test: Saluretic activity in rats after 5-24 hours, as potassium ion concentration in urine; type: functional; summary of the method: as §1
Rattus norvegicus [18] = organism: Rattus norvegicus; test: Saluretic activity in rats after 0-5 hours, as ratio of Na+/K+ ion concentration in urine; type: functional; summary of the method: as §1
Rattus norvegicus [19] = test: The heart rate was measured in spontaneously hypertensive rat after po administration at 8 hr; type: functional
Summary of the method: (§4)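 Male-unspecified SHR (250-350 g; baseline BP at least 170 mmHg by indirect tail-cuff plethysmography), nonanesthetized, five per group. Single oral dose of 75 mg/kg. Indirect BP and heart rate recorded before dosing and 4, 8 and 24 h after. Group means reported, BP ± SEM.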

Rattus norvegicus [20] = test: The heart rate was measured in spontaneous hypertensive rat after po administration at 4 hr; type: functional; summary of the method: as §4
Rattus norvegicus [21] = test: Blood pressure was measured in spontaneously hypertensive rat after po administration at 24 hr; type: functional; summary of the method: as §4
Rattus norvegicus [22] = test: The heart rate was measured in spontaneously hypertensive rat after po administration at 24 hr; type: functional; summary of the method: as §4
Rattus norvegicus [23] = test: Blood pressure was measured in spontaneously hypertensive rat after po administration at 4 hr; type: functional; summary of the method: as §4
Rattus norvegicus [24] = test: Blood pressure was measured in spontaneously hypertensive rat after po administration at 8 hr; type: functional; summary of the method: as §4

| Structure (SMILES) | Saluretic activity (Rattus norvegicus [1]) [m equiv kg-1] | Saluretic activity (Rattus norvegicus [2]) [m equiv kg-1] | Ratio (Rattus norvegicus [3]) | Saluretic activity (Rattus norvegicus [4]) [m equiv kg-1] | Decrease in blood pressure (Rattus norvegicus [5]) [mmHg] | Saluretic activity (Rattus norvegicus [6]) [m equiv kg-1] | Diuretic activity (Rattus norvegicus [7]) [mL] | Saluretic activity (Rattus norvegicus [8]) [m equiv kg-1] | Diuretic activity (Rattus norvegicus [9]) [mL] | Saluretic activity (Rattus norvegicus [10]) [m equiv kg-1] | Diuretic activity (Rattus norvegicus [11]) [mL] | Ratio (Rattus norvegicus [12]) | Saluretic activity (Rattus norvegicus [13]) [m equiv kg-1] | Decrease in blood pressure (Rattus norvegicus [14]) [mmHg] | Saluretic activity (Rattus norvegicus [15]) [m equiv kg-1] | Decrease in blood pressure (Rattus norvegicus [16]) [mmHg] | Saluretic activity (Rattus norvegicus [17]) [m equiv kg-1] | Ratio (Rattus norvegicus [18]) | further results |
| --- | --- | --- | --- | --- | --- | --- | --- | --- | --- | --- | --- | --- | --- | --- | --- | --- | --- | --- | --- |
| CN1NCc2cc(Cl)c(S(N)(=O)=O)cc2C1=O | 10.43 | 3.15 | 1.33 | 7.82 | 31.3 | 5.98 | 5 | 2.55 | 11.8 | 4.45 | 6.8 | 1.13 | 6.2 | 22.7 | 9.35 | 45 | 5.27 | 1.74 |  |
| Cn1ncc2cc(S(N)(=O)=O)c(Cl)cc2c1=O | 7.84 | 5 | 1.52 | 5.16 | 29.7 | 5.26 | 2.2 | 1.24 | 4.8 | 2.58 | 2.6 | 1.34 | 2.22 | 19.3 | 7.22 | 47 | 3.92 | 2.1 |  |
| NS(=O)(=O)c1cc2c(O)nncc2cc1Cl | 12.37 | 4.1 | 2.44 | 5.06 | 13.7 | 4.21 | 7.7 | 2.55 | 11.3 | 8.16 | 3.6 | 1.68 | 9.87 | 38 | 13.97 | 33.7 | 2.51 | 3.18 |  |
| Cn1ncc2cc(Cl)c(S(N)(=O)=O)cc2c1=O | 11.1 | 2.3 | 2.33 | 4.76 | 31.7 | 2.4 | 6.1 | 2.67 | 8.8 | 8.7 | 2.7 | 1.15 | 7.27 | 26.3 | 9.57 | 47.7 | 2.09 | 3.27 |  |
| NS(=O)(=O)c1cc2c(=O)n(Cc3ccccc3)ncc2cc1Cl | 12.32 | 5.72 | 2.32 | 5.3 | 23 | 5.92 | 5.9 | 1.94 | 10.8 | 6.4 | 4.9 | 1.78 | 7.97 | 47 | 13.69 | 36 | 3.36 | 3.29 | Heart rate (Rattus norvegicus [19]): 411.6 beats min-1; Heart rate (Rattus norvegicus [20]): 399.6 beats min-1; BP (Rattus norvegicus [21]): 170.2 mmHg; Delta blood pressure (Rattus norvegicus [21]): 14.6 mmHg; Heart rate (Rattus norvegicus [22]): 402 beats min-1; BP (Rattus norvegicus [23]): 163.2 mmHg; Delta blood pressure (Rattus norvegicus [23]): 23.4 mmHg; BP (Rattus norvegicus [24]): 149 mmHg; Delta blood pressure (Rattus norvegicus [24]): 40.2 mmHg |
| NS(=O)(=O)c1cc2c(cc1Cl)CNN(Cc1ccco1)C2=O | 9.83 | 2.98 | 1.71 | 5.75 | 25.3 | 3.09 | 6.7 | 2.38 | 10.5 | 6.74 | 3.8 | 0.92 | 8.45 | 23 | 11.43 | 31.3 | 3.37 | 2.83 |  |
| NS(=O)(=O)c1cc2c(cc1Cl)C(=O)NNC2 | 9.07 | 6.28 | 1.64 | 5.52 | 34.7 | 5.84 | 2.9 | 1.58 | 6.6 | 3.23 | 3.7 | 1.48 | 3.49 | 47.7 | 9.77 | 51 | 3.94 | 2.04 |  |
| NS(=O)(=O)c1cc2cnn(Cc3ccccc3)c(=O)c2cc1Cl | 8.79 | 6 | 1.53 | 5.74 | 35.3 | 6.29 | 2.6 | 1.84 | 6.2 | 2.5 | 3.6 | 1.62 | 2.9 | 4.7 | 8.9 | 54.3 | 3.9 | 1.36 |  |
| NS(=O)(=O)c1cc(C(=O)O)c(NCc2ccco2)cc1Cl [FUROSEMIDE] | 16.22 | 1.65 | 1.85 | 8.78 | 35.8 | 3.02 | 19.2 | 4.36 | 22 | 13.2 | 3 | 0.68 | 16.2 | 5.3 | 17.85 | 59.2 | 4.42 | 3.03 |  |
